RGS4 block – inhibitors of human RGS4 | HEK293 M3R/RGS4 inducible, Fluo-4 calcium flux; active compounds read high; triggered by carbachol at its EC20 | B-score at 10 µM | actives 0.45% (n = 310,000) | AID 463165;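 active means B-score, a plate-corrected calcium signal, over three deviations above library mean, with baseline fluorescence within five deviations of library mean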;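 further: RGS4 expression induced by doxycycline in cells with stable M3 receptor; B-score is computed from the integrated fluorescence ratio over baseline after carbachol; higher B-score means a larger calcium signal and so more RGS4 inhibition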
Target sequence (P49798 whole entry, looked up): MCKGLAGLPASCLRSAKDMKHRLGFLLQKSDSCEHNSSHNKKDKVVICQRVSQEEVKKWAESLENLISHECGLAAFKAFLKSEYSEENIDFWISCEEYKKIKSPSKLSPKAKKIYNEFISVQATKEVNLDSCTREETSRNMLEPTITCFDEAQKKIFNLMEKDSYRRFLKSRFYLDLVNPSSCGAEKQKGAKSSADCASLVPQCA
MrgX1 antag – antagonists of human MrgX1 receptor; actives 1.3% (n = 310,000); MRGX1-HEK293 calcium flux, Fluo-4, BAM8-22 antagonism; active compounds read low; B-score at 10 µM;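 active means calcium-response B-score plate-corrected more than 3 library SD below zero, starting fluorescence within 5 deviations, no agonist response on first addition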;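 further: peak minus trough fluorescence over baseline after final BAM8-22 challenge near maximal dose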
Target sequence (Q96LB2 whole entry, looked up): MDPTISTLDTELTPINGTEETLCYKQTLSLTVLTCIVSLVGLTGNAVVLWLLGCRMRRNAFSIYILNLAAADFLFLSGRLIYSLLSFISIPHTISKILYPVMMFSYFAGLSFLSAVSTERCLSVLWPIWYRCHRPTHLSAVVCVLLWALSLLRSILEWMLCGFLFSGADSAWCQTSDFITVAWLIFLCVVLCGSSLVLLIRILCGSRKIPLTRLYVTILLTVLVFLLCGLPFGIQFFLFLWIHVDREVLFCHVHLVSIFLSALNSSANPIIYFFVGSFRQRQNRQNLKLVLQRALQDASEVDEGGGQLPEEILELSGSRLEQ
MrgX1 ag – agonists of human MrgX1 receptor; B-score at 10 µM; AID 588627; actives 0.44% (n = 310,000); Q96LB2; MrgX1-HEK293 cells, Fluo-4 calcium fluorescence, agonist mode; active compounds read high;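 active means calcium response B-score plate-corrected fluorescence ratio at least 3 library SD, with starting fluorescence B-score inside 5 SD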
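System – MrgX1-expressing HEK293 cells · Incubation – cells plated overnight, dye loaded 0.5 h 37 °C, 0.5 h room temperature · Technique – kinetic Fluo-4 NW fluorescence of intracellular calcium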
MrgX1 allo act – human MrgX1 positive allosteric modulation, primary screen | Q96LB2 | B-score at 10 µM | actives 0.63% (n = 310,000) | MrgX1-HEK293, Fluo-4 calcium flux, FDSS; active compounds read high;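 active means plate-corrected calcium response at least 3 library SD above typical, normal starting fluorescence, not activating the receptor alone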;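 further: compound read alongside a low EC10 to EC30 dose of BAM8-22 agonist; peak minus trough fluorescence over baseline measured at the second addition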
RGS4 act – potentiators or activators of RGS4. HEK293 M3R/inducible RGS4, carbachol calcium flux Fluo4; active compounds read low. B-score at 10 µM. actives 0.92% (n = 310,000). AID 463111;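 active means B-score of the integrated calcium signal more than 4 SD below the library mean, with starting fluorescence not abnormally high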;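 further: negative B-score means reduced calcium response which marks RGS4 activation or potentiation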
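test system = HEK293 cells with stable M3R and inducible RGS4 | schedule = recording 10 s baseline at 1 Hz, 100 s post-agonist | technique = Fluo4-AM (2 µM) calcium-flux fluorescence, kinetic read | measure = Agonist-evoked peak-minus-minimum fluorescence over baseline, integrated ratio, B score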
MrgX1 ant reconf – reconfirmed antagonist of human MrgX1 receptor signaling; shares compounds with MrgX1 antag; MrgX1-HEK293, BAM8-22 calcium flux, Fluo-4; active compounds read low; remaining BAM8-22 calcium response % of control (active compounds read low), % at 10 µM; actives 19% (n = 2,300);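 active means remaining agonist calcium response no higher than 100% minus 3 SD of agonist-only control wells, with starting fluorescence near control levels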;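 further: agonist BAM8-22 given at a near maximal EC90 to ECmax level; peak minus minimum fluorescence divided by baseline after agonist addition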
HEK293 Ca flux – counter-screen for MrgX1 antagonists: effect in parental HEK293 cells; AID 624111; fluorescence ratio F(max-min)/F0 at 10 µM; actives 2% (n = 4,000); shares compounds with MrgX1 antag; Fluo-4 calcium fluorescence, FDSS;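 active means duplicate-averaged calcium fluorescence ratio at least three times the standard deviation of buffer wells, a nonspecific response in parental cells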
HEK293 Ca counter – MrgX1 allosteric activator counter-screen hit in parental HEK293 cells | fluorescence ratio F(max-min)/F0 at 10 µM | actives 0.4% (n = 4,000) | shares compounds with MrgX1 antag | AID 624114 | parental HEK293 calcium flux, Fluo-4 fluorescence ratio; active compounds read high;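 active means calcium fluorescence ratio, averaged over duplicates, at least 3 SD of the buffer-well ratio, meaning a nonspecific response in receptor-free cells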;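 further: untransfected parental HEK293 lacking MrgX1 used as counterscreen for MrgX1 allosteric activators; fluorescence change taken during the second addition on a kinetic imager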
HEK293 Ca cntr2 – counter-screen for MrgX1 activators: effect in parental HEK293 cells; shares compounds with MrgX1 antag; Fluo-4 calcium fluorescence (FDSS); active compounds read high; fluorescence ratio F(max-min)/F0 at 10 µM; actives 8.7% (n = 4,000); AID 624115;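 active means calcium fluorescence ratio at least three times the spread of buffer wells, meaning a non-specific response in parental cells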
* = called active by the depositor; ! = not active in a repeat. An excerpt weighted towards active compounds, which were near 3.5% of everything screened.

ClC1C(Cl)C(Cl)C(Cl)C(Cl)C1Cl (stereo not given) was read as MrgX1 antag -6.9*!, MrgX1 ag inactive, MrgX1 allo act inactive, MrgX1 ant reconf inactive, HEK293 Ca flux inactive, HEK293 Ca counter inactive and HEK293 Ca cntr2 inactive.
Screening COc1cc(CNCCc2c[nH]c3ccccc23)cc(OC)c1 returned RGS4 block inactive, MrgX1 antag inactive, MrgX1 ag inactive, MrgX1 allo act inactive and RGS4 act inactive.
For Cn1c(=O)cc(OCCCC(=O)N2CCC3(CC2)OCCO3)c2ccccc21 the results were RGS4 block inactive, MrgX1 antag -9.8*, MrgX1 ag inactive, MrgX1 allo act inactive, RGS4 act inactive, MrgX1 ant reconf inactive, HEK293 Ca flux inactive, HEK293 Ca counter inactive and HEK293 Ca cntr2 inactive.
For CCOC(=O)C(O)(c1ccc(NC(=S)NC(=O)c2ccc(Cl)cc2Cl)c(C)c1)C(F)(F)F (stereo not given) the results were RGS4 block inactive, MrgX1 antag -4.7*, MrgX1 ag inactive, MrgX1 allo act inactive, RGS4 act inactive, MrgX1 ant reconf inactive, HEK293 Ca flux inactive, HEK293 Ca counter inactive and HEK293 Ca cntr2 inactive.
Screening CCC/C=C(\CCC)C(NP(=O)(c1ccccc1)c1ccccc1)c1ccccc1 (stereo not given) returned RGS4 block inactive, MrgX1 antag inactive, MrgX1 ag inactive, MrgX1 allo act inactive and RGS4 act inactive.
Screening O=C1C2CCN(CC2)C1Cc1ccc(OCc2ccccc2)cc1 (stereo not given) returned RGS4 block inactive, MrgX1 antag inactive, MrgX1 ag inactive, MrgX1 allo act inactive and RGS4 act inactive.
`CC1CN(C(=O)CCC(=O)N2CCC3(CC2)OCCO3)c2cc(Cl)ccc2O1` (stereo not given) gave RGS4 block inactive, MrgX1 antag inactive, MrgX1 ag inactive, MrgX1 allo act inactive and RGS4 act inactive.
Screening OC1(c2ccccc2)CCNC2CCCCC21 (stereo not given) returned RGS4 block inactive, MrgX1 antag inactive, MrgX1 ag inactive, MrgX1 allo act inactive and RGS4 act inactive.
`COC(=O)C1=C(c2ccccc2)C[C@@H]2CC[C@H]1N2C(=O)NCC1CC1` gave RGS4 block inactive, MrgX1 antag -4.8*, MrgX1 ag inactive, MrgX1 allo act inactive, RGS4 act inactive, MrgX1 ant reconf inactive, HEK293 Ca flux inactive, HEK293 Ca counter inactive and HEK293 Ca cntr2 inactive.
Screening CCN1C[C@]2(CO)CC[C@H](OC)[C@@]34C5C[C@H]6[C@H](OC)C5[C@](O)(C[C@H]6OC)[C@@](O)(C(OC)C23)[C@@H]14 (stereo not given in full) returned RGS4 block inactive, MrgX1 antag -4.6*, MrgX1 ag inactive, MrgX1 allo act inactive, RGS4 act inactive, MrgX1 ant reconf inactive, HEK293 Ca flux inactive, HEK293 Ca counter inactive and HEK293 Ca cntr2 inactive.
Cc1ccsc1CNCCc1ccccc1F was read as RGS4 block inactive, MrgX1 antag inactive, MrgX1 ag inactive, MrgX1 allo act inactive and RGS4 act inactive.
O=C(CCCc1ccccc1)NCCc1cnc[nH]1 was read as RGS4 block inactive, MrgX1 antag inactive, MrgX1 ag inactive, MrgX1 allo act inactive and RGS4 act inactive.
For COc1ccc(CC2(CCc3ccncc3)C(=O)NC(=O)NC2=O)cc1OC the results were RGS4 block inactive, MrgX1 antag inactive, MrgX1 ag inactive, MrgX1 allo act inactive and RGS4 act inactive.
`CCCCn1c(O)c(C(C)=NCc2cc(OC)cc(OC)c2)c(=O)[nH]c1=O` gave RGS4 block inactive, MrgX1 antag -6.8*, MrgX1 ag inactive, MrgX1 allo act inactive, RGS4 act inactive, MrgX1 ant reconf inactive, HEK293 Ca flux inactive, HEK293 Ca counter inactive and HEK293 Ca cntr2 inactive.
Screening CCOc1ccc(-c2cc(C)[n+](CCc3ccc(OC)c(OC)c3)c(-c3ccc(OCC)cc3)c2)cc1 returned RGS4 block inactive, MrgX1 antag -13*, MrgX1 ag inactive, MrgX1 allo act inactive, RGS4 act -9.9*, MrgX1 ant reconf 70%*, HEK293 Ca flux inactive, HEK293 Ca counter inactive and HEK293 Ca cntr2 inactive.
Screening COC(=O)C(O)(c1ccc(NC(=S)NC(=O)c2ccc(Cl)cc2Cl)c(C)c1)C(F)(F)F (stereo not given) returned RGS4 block inactive, MrgX1 antag inactive, MrgX1 ag inactive, MrgX1 allo act inactive and RGS4 act inactive.
For c1ccc(-c2ccc(-c3n(-c4ccccn4)c4ccccc4[n+]3-c3ccccn3)cc2)cc1 the results were RGS4 block inactive and RGS4 act inactive.
Screening CCc1ccc(-n2c(O)c(/C=N/N3CCCCC3c3cccnc3)c(=O)[nH]c2=O)cc1 (stereo not given) returned RGS4 block inactive, MrgX1 antag -11*, MrgX1 ag inactive, MrgX1 allo act inactive, RGS4 act inactive, MrgX1 ant reconf inactive, HEK293 Ca flux inactive, HEK293 Ca counter inactive and HEK293 Ca cntr2 inactive.
`C=CCN1C(=O)NC(=O)/C(=C/c2ccoc2)C1=O` gave RGS4 block inactive, MrgX1 antag -6.5*, MrgX1 ag inactive, MrgX1 allo act inactive and RGS4 act inactive.
CC1CN=C(Nc2ccccc2)S1 (stereo not given) was read as RGS4 block inactive, MrgX1 antag inactive, MrgX1 ag inactive, MrgX1 allo act inactive and RGS4 act inactive.
`O=C(c1ccc(F)cc1)C(Cc1ccccc1)N1CCCCC1` (stereo not given) gave RGS4 block inactive, MrgX1 antag inactive, MrgX1 ag inactive, MrgX1 allo act inactive and RGS4 act inactive.

Source: PubChem BioAssay (Johns Hopkins Ion Channel Center)
